# Reference: ChEMBL document CHEMBL4513216, “Probing the Open Global Health Chemical Diversity Library for Multistage-Active Starting Points for Next-Generation Antimalarials” (ACS Infect Dis, 2020)
# Assay: Toxicity liver stage against HepG2, at 10uM
# Assay type: cell-based
# Parameters: test concentration 10 uM, cell line HepG2-A16-CD81EGFP
# Settings: human, HepG2-A16-CD81EGFP cells; read-out: INHIBITION
# Outline: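 Uninfected HepG2-A16-CD81EGFP cells, 3 × 10^3 per well, 1536-well, plated on prespotted compound at 10 μM final, parasite-free screening media added to match infected plates; puromycin 10 μM positive, DMSO 0.5% negative; run in parallel with 48 h PbLuc assay at 37 °C, 5% CO2; viability by CellTiter-Glo luminescence, normalized to controls.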
row,SMILES,cytotoxicity at 10 µM [%]
1,CC(C)N1CCCC(C(=O)N(C)CCCc2cnn(C)c2)C1 (configuration not stated),-8.03
2,CC(C)C(Sc1nncn1C1CC1)C(=O)NCc1cccnc1 (configuration not stated),-6.86
3,Cc1ccccc1-c1noc(CN2CCOC(Cn3cccn3)C2)n1 (configuration not stated),-5.04
4,c1ccc(-c2nnn3c2COC(CNCC2CC2)C3)cc1 (configuration not stated),-77.8
5,CCNC(=O)C1CCCN1S(=O)(=O)c1sc(=O)[nH]c1C (configuration not stated),1.34
6,CN(C)C(=O)N1C[C@H]2CC[C@@H](C1)N(Cc1nnc(-c3ccco3)o1)C2,5.9
7,O=C(c1ccnc(N2CCOC(c3ccc(Cl)cc3)C2)c1)N1CCCC1 (configuration not stated),-1.8
8,c1ccc(OCc2n[nH]c3c2CN(CC2CC2)C3)nc1,7.49
9,CSCCCN1C[C@H](NC(=O)c2ccc(CO)cc2)[C@@H](C2CC2)C1,-11.1
10,CCN1CCN(C(=O)c2nc(C)n(-c3ccccc3Cl)n2)CC1,-2.87
11,CC(C)NC(=O)c1cc(-c2ccc(S(C)(=O)=O)cc2)nc2c1cnn2C,4.21
12,Cc1ccccc1-c1cc(C(=O)N2CCCC(n3ccnc3C)C2)[nH]n1 (configuration not stated),14.3
13,CCN1CCC(CNC(=O)C2(c3ccc(F)cc3)CC2)C1 (configuration not stated),-23
14,Cc1ccc(C(C)NC(=O)N2CCN(S(C)(=O)=O)CC2)o1 (configuration not stated),25.3
15,Cn1cc(CN2CCC3(CC2)COC(COc2ccccn2)C3)cn1 (configuration not stated),0.719
16,Cc1nc(NC(=O)c2ccc(-n3ncc(C#N)c3N)cc2)sc1C,7.13
17,Cc1csc(N2CCCN(C(=O)c3ccsc3)CC2)n1,5.28
18,CCc1cc(C(F)(F)F)n2nc(C3CCCN3C3CCSCC3)cc2n1 (configuration not stated),3.81
19,O=C1CCCC2=Nc3nonc3NC(c3cccc(F)c3F)C12 (configuration not stated),0.285
20,Cc1cc(C)nc(N2CCC(Cn3cc(C(=O)N(C)C)cn3)CC2)n1,6.28
21,CN(Cc1ccc(Cl)c(F)c1)C(=O)CCc1ccncc1,3.31

row,SMILES,cytotoxicity at 10 µM [%]
1,CCOCCCNC(=O)C1(C)CCC(=O)N1c1ccccc1OC (configuration not stated),2.89
2,CCOC(=O)N1CCN(C(=O)Cc2c(C)nc(C)[nH]c2=O)CC1,-6.31
3,Cc1ccc(Cc2sc(NC(=O)C(C)S(C)(=O)=O)nc2C)cc1 (configuration not stated),13.1
4,CC[C@H]1CN2CC[C@H]1C[C@@H]2CNCc1ccc(OC)cc1,-1.19
5,CCSCCNC(=O)C(c1cccc(F)c1)N(C)C (configuration not stated),-11.9
6,Cn1cccc1C(=O)NCc1cnc2n1CCN(c1ccccn1)C2,-2.74
7,CCc1nnc2n1CCN(CC(=O)Nc1cc(C(C)(C)C)nn1C)C2,-5.77
8,Cc1noc(CCNC(=O)NCc2ccc(N3CCCCC3)cc2)n1,9.47
9,COc1cc(F)cc2sc(NC(=O)COCC3CCCO3)nc12 (configuration not stated),-5.07
10,C/C(NC(=O)c1ccco1)=C1/C(=O)C[C@@H]2[C@H]1C2(C)C,2.41
11,O=C(Nc1cnn(CC(=O)N2CCCCO2)c1)c1ccsc1,-1.23
12,O=C(c1ccco1)N1CCC2(CC1)C(=O)Nc1ccccc12,-144
13,CN(C)CC1(O)CCCN(Cc2ccccc2OCC(=O)N(C)C)C1 (configuration not stated),-1.21
14,CCOC(C)C(=O)N1CCN(S(C)(=O)=O)CC1 (configuration not stated),-5.35
15,CCOCc1cccc(NC(=O)C2COCCO2)c1 (configuration not stated),3.96
16,Nc1nc2c(c(N3CCCC(OCc4ccccn4)C3)n1)CCNCC2 (configuration not stated),-11.4
17,CC(C(=O)N1CCCN(c2ncccc2C#N)CC1)n1cncn1 (configuration not stated),-6.54
18,Cc1nnc2n1CCN(CCS(=O)(=O)c1ccc(Cl)cc1)C2,-4.53
19,C[C@@H](NC(=O)c1cnccn1)c1c(-c2ccc(F)cc2)noc1C(=O)O,1.02
20,O=C(COCC1CC1)N1CCSCC1,-21.2
21,COCCN(Cc1cnn(C)c1)c1nc(C)nc2sccc12,-138

row,SMILES,cytotoxicity at 10 µM [%]
1,O=C1CN(Cc2cc(O)c3cccc(F)c3n2)CCN1C1CCCC1,4.45
2,Cc1ccccc1CCCN1C(=O)CC2(CCSC2)C1=O (configuration not stated),-3.45
3,CC(C)(C(N)=O)N1CCN(C(=O)c2ccn(-c3cccc(Cl)c3)n2)CC1,-13.3
4,CN1CCCC1c1cc2cccnc2n1Cc1ccc(F)cc1 (configuration not stated),5.44
5,CCN(CC)C(=O)c1ccn(COc2cccc(Cl)c2Cl)n1,49.4
6,CC(C)(C)OC(=O)CNC(=O)CCc1nnc(-c2ccsc2)o1,-10.2
7,O=C(NC1CCCCC1)N1CCc2onc(COc3cccnc3)c2C1,-69.9
8,c1ccc2c(NCC3(N4CCOCC4)CCSC3)ncnc2c1 (configuration not stated),57
9,Cn1ncc(-c2cc(-c3cccc(O)c3)nc(N)c2C#N)c1C1CC1,79.1
10,Cc1cn(-c2ccccc2)nc1NS(=O)(=O)c1ccc(C(=O)O)cc1,-5.51
11,COc1cc2c(cc1OC)CN(C(C(=O)O)c1c(C)nn(C)c1C)CC2 (configuration not stated),-3.14
12,COCCn1ccc(NC(=O)Nc2ccccc2)n1,-0.0425
13,Fc1cccc(-c2nc(CN3CCCC(Cn4cncn4)C3)co2)c1 (configuration not stated),-12.5
14,O=C(NCCc1coc(-c2ccc(F)cc2)n1)NCC1CCOC1 (configuration not stated),-1.94
15,CSCC(=O)Nc1ncc(I)cc1C,-4.7
16,CC(C)OCCCNC(=O)CN1CCN(c2nccs2)C(C)C1 (configuration not stated),1.4
17,CC(=O)NCCCNC(=O)N1CCN(c2cc(F)ccc2F)CC1,-5.14
18,CSc1ccc(C(=O)N2CCOCC2c2c(C)n[nH]c2C)o1 (configuration not stated),-10.3
19,CCOc1cc(F)ccc1NC1CCN(CC(F)(F)F)C1=O (configuration not stated),-0.302
20,O=C(c1ccc2[nH]cnc2c1)N1CCC(Oc2cccnc2)CC1,-12.8
21,COc1cccc(CNC(=O)CCNS(=O)(=O)c2ccc(C)cc2)c1,-137

row,SMILES,cytotoxicity at 10 µM [%]
1,Cc1ccc(N2C[C@@H]3CN(C(=O)c4ccccc4)CCO[C@@H]3C2)nn1,-5.52
2,Cc1nn(CC(F)F)c2c1c(C(F)F)cc(=O)n2CC(=O)O,2.84
3,Cn1ccnc1CN1CCCC(CCCc2ccccn2)(C(N)=O)C1 (configuration not stated),2.83
4,COCCC(=O)N(CCC#N)c1ccc(C)c(C)c1,3.43
5,Cc1nc[nH]c1CN1CCCC12CCN(c1ccccn1)CC2,4.55
6,Cc1nonc1CNC(=O)C(C)Oc1ccccc1F (configuration not stated),2.57
7,CCCn1nc(-c2nc(COC)no2)ccc1=O,-11.6
8,Cc1ncc(-c2ccncc2)c(C2CCCN(C(=O)c3ccno3)C2)n1 (configuration not stated),11.9
9,Cn1[nH]c(C2CCC2)c(-c2ccc3c(c2)OCO3)c1=N,-42.3
10,CC1(C)CN(CC(O)C(C)(C)C)C(=O)CN(C(=O)c2ccccc2)C1 (configuration not stated),-6.87
11,O=C1[C@@H]2CCN(Cc3ccoc3)C[C@@H]2OCCN1c1cccnc1,-74.6
12,COc1cc(NC(=O)c2cc(Cl)ccc2F)c(C(=O)N(C)C)cc1OC,-2.61
13,CCc1cnc(CN2CCCC(c3cc(C)[nH]n3)C2)o1 (configuration not stated),0.503
14,CC(C)CN1CC[C@H](c2nnc(COc3ccc(F)cc3)o2)C1,-1.81
15,O=C(NCc1cccc(N2CC=CC2)c1)NC1CC1,9.34
16,COC(=O)c1cccn1C1CCN(C(=O)c2ccc(C)[nH]c2=O)CC1,-3.78
17,CC(=O)Nc1ccc(-n2ccc3nc(N4CCCC4)ncc3c2=O)cc1,2.24
18,COc1ccnc(N2CCN(C(=O)c3cc(C4CC4)[nH]n3)CC2)n1,6.85
19,CCCc1cc(C(=O)N(C)Cc2cnc3ccccc3n2)n(C)n1,-19.3
